Our source for the IC50 and Potency values is ChEMBL document CHEMBL1124298, “Synthesis and antineoplastic activity of 5-aryl-2,3-dihydropyrrolo[2,1-b]thiazole-6,7-dimethanol 6,7-bis(isopropylcarbamates)” (J Med Chem, 1988).

The test system of experiment [1] is HL-60. Briefly: Concentration required to reduce cell number (HL-60 human promyelocytic leukemia cell line) on day 7 by 50%. It counts as functional, cell-based. Particulars: HL-60, 168 h. In a few lines:
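HL-60 cells were grown in RPMI 1640 with 10% heat-inactivated FBS at 37 °C in humidified 10% CO2, resuspended at 10⁵/mL, and given drug. Drug was dissolved in DMSO, with at most 0.2% DMSO in the culture. Cells were counted by Coulter counter on day 7. IC50 is the concentration that reduced cell number by 50%. Values are from three experiments.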

The test system of experiment [2] is HL-60. Briefly: Growth inhibitory activity against HL-60 human promyelocytic leukemia cell line relative to NSC-278214. The experiment is classed as functional.

pIC50: −log10 of the molar value. Where only a bound is given, the exact number is not on record here.

Take `CC(C)NC(=O)OCc1c(COC(=O)NC(C)C)c(-c2ccc(Cl)c(Cl)c2)n2c1SCC2`: the negative logarithm of the IC50 (pIC50) in experiment [1] was 5.72. Besides, the Potency in experiment [2] is recorded as 0.79.
Turning to `CC(C)NC(=O)OCc1c(COC(=O)NC(C)C)c(-c2ccc(Cl)c(Cl)c2)n2c1CCC2`, the pIC50 in experiment [1] was 5.82. The compound further came in with a Potency in experiment [2] of 1.
`CC(C)NC(=O)OCc1c(COC(=O)NC(C)C)c(-c2ccccc2)n2c1SCC2` had a negative logarithm of the IC50 (pIC50) in experiment [1] of 5.82. In addition, the Potency in experiment [2] was found to be 1.
In experiment [1], `CC(C)NC(=O)OCc1c(COC(=O)NC(C)C)c(-c2ccc(F)cc2)n2c1SCC2` gave a pIC50 of 5.80. This compound also displayed a Potency in experiment [2] of 0.94.
`CC(C)NC(=O)OCc1ccccc1COC(=O)NC(C)C`: the pIC50 in experiment [1] is less than 3.52. The compound further registered a Potency in experiment [2] of less than 0.005.
In experiment [1], `CC(C)NC(=O)OCc1c(COC(=O)NC(C)C)c(-c2ccc(Cl)cc2)n2c1SCC2` had a pIC50 of 6.07. For the same compound, in experiment [2], the Potency is reported as 1.76.
